This note sets out measurements from ChEMBL document CHEMBL4052732, “Design, synthesis and biological evaluation of GPR55 agonists” (Bioorg Med Chem, 2017).

Molecules are shown by their SMILES.

For assay [1], the target named is T1, G-protein coupled receptor 55 (Homo sapiens, UniProt Q9Y2T6). As to the kind of experiment: Agonist activity at beta-galactosidase enzyme fragment-fused GPR55 (unknown origin) expressed in CHOK1 cells assessed as increase in N-terminal deletion beta-galactosidase mutant-tagged beta arrestin recruitment measured for 1 sec by chemiluminescence based pathhunter assay. Format: functional, cell-based. The procedure, abridged:
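CHO-K1 cells stably co-expressing the receptor–β-gal fragment fusion and the β-arrestin–deletion-mutant fusion, kept in selection medium, passaged up to 10 times. Ligands tested from 0.5 nM to 30 μM. Chemiluminescent substrate signal read at room temperature for 1 s. Vehicle readings subtracted from ligand readings (RLU), and EC50 obtained from these values. LPI served as positive control. Run in triplicate, repeated at least 3 times.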
Target sequence in this assay (Q9Y2T6 whole entry, looked up, stated change not applied, the tested form may be a part): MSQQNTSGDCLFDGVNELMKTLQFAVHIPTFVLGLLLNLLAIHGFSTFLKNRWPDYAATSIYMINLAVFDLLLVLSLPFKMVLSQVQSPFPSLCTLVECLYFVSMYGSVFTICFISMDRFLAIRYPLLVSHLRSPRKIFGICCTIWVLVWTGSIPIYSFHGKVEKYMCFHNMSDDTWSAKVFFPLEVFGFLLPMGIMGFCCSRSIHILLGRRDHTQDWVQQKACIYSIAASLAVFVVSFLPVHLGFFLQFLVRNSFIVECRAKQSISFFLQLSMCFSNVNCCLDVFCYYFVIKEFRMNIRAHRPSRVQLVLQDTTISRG
For orientation: Arrestin recruitment assays detect the binding of arrestin to an activated receptor.

The target in assay [2] is T1, G-protein coupled receptor 55. Nature of the assay: Agonist activity at HA-epitope-tagged variant of GPR55E with serine enhanced C terminus (unknown origin) expressed in human U2OS cells assessed as increase in GFP-tagged beta arrestin2 recruitment after 75 mins by fluorescence assay. Type of assay: cell-based.
Target sequence in this assay (Q9Y2T6 whole entry, looked up, the tested form may be a part): as the sequence (Q9Y2T6 whole entry, looked up, stated change not applied, the tested form may be a part) above
In another assay the target is Cannabinoid receptor 1 (Homo sapiens, UniProt P21554). Nature of the assay: Agonist activity at human brain CB1 receptor expressed in U2OS cells assessed as increase in beta arrestin recruitment after 60 mins by fluorescence assay. Format: functional, cell-based.
Cannabinoid receptor 1, sequence (P21554 whole entry): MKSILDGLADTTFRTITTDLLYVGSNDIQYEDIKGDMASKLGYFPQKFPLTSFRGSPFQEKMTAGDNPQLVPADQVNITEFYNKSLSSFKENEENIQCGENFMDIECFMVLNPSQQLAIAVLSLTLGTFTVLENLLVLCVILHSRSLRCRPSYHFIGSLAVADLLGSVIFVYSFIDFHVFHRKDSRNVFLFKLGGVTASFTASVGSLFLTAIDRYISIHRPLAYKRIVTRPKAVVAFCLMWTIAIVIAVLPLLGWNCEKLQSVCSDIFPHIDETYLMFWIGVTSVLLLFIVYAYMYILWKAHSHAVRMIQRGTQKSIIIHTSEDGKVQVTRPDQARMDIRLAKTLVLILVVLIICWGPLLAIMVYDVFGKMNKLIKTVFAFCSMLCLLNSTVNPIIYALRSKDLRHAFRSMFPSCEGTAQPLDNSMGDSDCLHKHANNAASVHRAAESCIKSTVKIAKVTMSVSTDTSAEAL
The next assay has as its target Cannabinoid receptor 2 (Homo sapiens, UniProt P34972). As to the kind of experiment: Agonist activity at human CB2 receptor expressed in U2OS cells assessed as increase in GFP-tagged beta arrestin recruitment after 75 mins by fluorescence assay. Type of assay: functional, cell-based.

Cannabinoid receptor 2, sequence (P34972 whole entry): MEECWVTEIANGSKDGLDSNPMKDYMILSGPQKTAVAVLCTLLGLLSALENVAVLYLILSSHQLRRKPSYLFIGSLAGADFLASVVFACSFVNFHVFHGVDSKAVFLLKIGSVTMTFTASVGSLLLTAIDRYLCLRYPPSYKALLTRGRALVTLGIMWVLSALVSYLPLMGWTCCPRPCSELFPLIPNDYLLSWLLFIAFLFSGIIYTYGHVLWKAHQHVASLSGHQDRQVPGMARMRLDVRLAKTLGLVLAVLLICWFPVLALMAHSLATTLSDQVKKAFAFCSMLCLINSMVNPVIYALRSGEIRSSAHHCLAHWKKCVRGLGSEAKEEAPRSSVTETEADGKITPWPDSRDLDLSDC

Turning to `COc1ccccc1/C=C/C(=O)NC(=S)Nc1ccc(S(=O)(=O)N(Cc2ccncc2)c2ccccc2)cc1`, the concentration giving a half-maximal response (EC50) in assay [1] is 0.3 µM.
Same read-out and setting: as for `CN(c1ccccc1)S(=O)(=O)c1ccc(NC(=S)NC(=O)c2ccc3cc(CCO)ccc3c2)cc1`, the figure is 0.3 µM.
Take `CN(c1ccccc1)S(=O)(=O)c1ccc(NC(=S)NC(=O)c2ccc3cc(CO)ccc3c2)cc1`: the EC50 in assay [1] was 4 µM.
Still for that read-out and setting: the same measure for `CN(c1ccccc1)S(=O)(=O)c1ccc(NC(=S)NC(=O)c2ccc3cccnc3c2)cc1`: 1 µM; for `COc1ccccc1/C=C/C(=O)NC(=S)Nc1ccc(S(=O)(=O)N(CCO)c2ccccc2)cc1`: 0.7 µM.
Still for that read-out and setting: as for `COc1ccccc1/C=C/C(=O)NC(=S)Nc1ccc(S(=O)(=O)N(C)c2ccncc2)cc1`, the figure is 0.5 µM.
As to `O=C(NC(=S)Nc1ccc(S(=O)(=O)N(CCO)c2ccccc2)cc1)c1ccc2cc(CCO)ccc2c1`, in assay [1], the EC50 came out at 20 µM.
With `O=C(NC(=S)Nc1ccc(S(=O)(=O)N(Cc2ccncc2)c2ccccc2)cc1)c1ccc2cccnc2c1`, the EC50 in assay [1] was found to be 0.9 µM.
Still for that read-out and setting: the same measure for `COc1ccccc1/C=C/C(=O)NC(=S)Nc1ccc(S(=O)(=O)N(Cc2cccc(O)c2)c2ccccc2)cc1`: 2 µM; for `COc1ccccc1/C=C/C(=O)NC(=S)Nc1ccc(S(=O)(=O)NCC(O)CO)cc1` (stereo not given): more than 30 µM; for `O=C(NC(=S)Nc1ccc(S(=O)(=O)N(Cc2ccc(CO)o2)c2ccccc2)cc1)c1ccc2cc(CCO)ccc2c1`: 6 µM.
For `COc1ccccc1/C=C/C(=O)NC(=S)Nc1ccc(S(=O)(=O)NCCO)cc1`, the EC50 in assay [1] was more than 30 µM.
Same read-out and setting: as for `COc1ccccc1/C=C/C(=O)NC(=S)Nc1ccc(S(=O)(=O)Nc2ccccc2)cc1`, the figure is 0.6 µM.
Turning to `COc1ccccc1/C=C/C(=O)NC(=S)Nc1ccc(S(=O)(=O)N(C)c2ccccc2)cc1`, the EC50 is 0.11 µM in assay [2], more than 30 µM at Cannabinoid receptor 1 and more than 30 µM at Cannabinoid receptor 2.
As to `CN(c1ccccc1)S(=O)(=O)c1ccc(NC(=S)NC(=O)c2cnc3ccccc3c2)cc1`, in assay [1], the EC50 was more than 30 µM.
As to `O=C(NC(=S)Nc1ccc(S(=O)(=O)N(Cc2ccc(CO)o2)c2ccccc2)cc1)c1ccc2cccnc2c1`, in assay [1], the EC50 amounted to 0.6 µM.
Still for that read-out and setting: the same measure for `O=C(NC(=S)Nc1ccc(S(=O)(=O)N(Cc2ccc(O)cc2)c2ccccc2)cc1)c1ccc2cccnc2c1`: 0.5 µM; for `O=C(NC(=S)Nc1ccc(S(=O)(=O)N(CCO)c2ccccc2)cc1)c1ccc2cccnc2c1`: 0.2 µM.
With `Cc1cccc(N2CCN(C(=O)c3cc(S(=O)(=O)N(C)C)ccc3N3CCCC3)CC2)c1C`, the values for the EC50 (in assay [2]; on Cannabinoid receptor 1; on Cannabinoid receptor 2) were 0.26 µM, more than 30 µM and more than 30 µM, respectively.
`COc1ccccc1/C=C/C(=O)NC(=S)Nc1ccc(S(=O)(=O)Nc2onc(C)c2C)cc1`: the EC50 in assay [1] is more than 30 µM.
Turning to `COc1ccccc1/C=C/C(=O)NC(=S)Nc1ccc(S(=O)(=O)N(Cc2ccc(O)cc2)c2ccccc2)cc1`, in assay [1], the EC50 came to 0.5 µM.
On to `COc1ccccc1/C=C/C(=O)NC(=S)Nc1ccc(S(=O)(=O)N(Cc2ccc(CO)o2)c2ccccc2)cc1`, for which the EC50 in assay [1] was 0.1 µM.
Still for that read-out and setting: as for `COc1ccccc1/C=C/C(=O)NC(=S)Nc1ccc(S(=O)(=O)N(Cc2ccccc2O)c2ccccc2)cc1`, the figure is 2 µM.
On to `COc1ccc2cc(C)c3nnc(SCC(=O)Nc4nc(-c5ccc(F)cc5)cs4)n3c2c1`, for which the EC50 was 0.16 µM in assay [2], more than 30 µM on Cannabinoid receptor 1 and more than 30 µM on Cannabinoid receptor 2.

By EC50 is commonly meant the concentration at which the effect is half-maximal.
